Experimental data reported in ChEMBL document CHEMBL5620393, “New aryl and acylsulfonamides as state-dependent inhibitors of Nav1.3 voltage-gated sodium channel” (Eur J Med Chem, 2023).
Active and inactive are the calls of the source. The calls are words filed in the database; no cut-off is given here.

Tests used:
[1] = molecular target: T1, Sodium channel protein type 3 subunit alpha (Homo sapiens, UniProt Q9NY46); assay: Inhibition of human Nav1.3 expressed in CHO cells under inactivated state by automated patch clamp electrophysiology analysis; format: cell-based
[2] = molecular target: T1, Sodium channel protein type 3 subunit alpha; assay: Inhibition of human Nav1.3 expressed in CHO cells under resting state by automated patch clamp electrophysiology analysis; format: cell-based
[3] = molecular target: Sodium channel protein type 2 subunit alpha (Rattus norvegicus) (UniProt P04775); assay: Inhibition of rat Nav1.2 expressed in Xenopus laevis oocytes at closed state at 1 uM by two electrode voltage-clamp assay; format: cell-based; conditions: Oocyte
How it was run: (§1)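 TEVC on Nav channels expressed in Xenopus laevis oocytes. Each oocyte was injected with 50 nL cRNA at 1 ng/nL and recorded 1–4 days later at 18–22 °C. Bath (mM): NaCl 96, KCl 2, CaCl2 1.8, MgCl2 2, HEPES 5, pH 7.4. Electrodes held 3 M KCl at 0.8–1.5 MΩ. Compound tested at 1 μM. Mean ± SD, n ≥ 5.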

[4] = molecular target: T2, Sodium channel protein type 5 subunit alpha (Homo sapiens, UniProt Q14524); assay: Inhibition of human Nav1.5 expressed in CHO cells by automated patch clamp electrophysiology analysis
[5] = molecular target: Sodium channel protein type 8 subunit alpha (Mus musculus) (UniProt Q9WTU3); assay: Inhibition of mouse Nav1.6 expressed in Xenopus laevis oocytes at closed state at 1 uM by two electrode voltage-clamp assay; format: cell-based; conditions: Oocyte; how it was run: as §1
[6] = molecular target: T3, Sodium channel protein type 9 subunit alpha (Homo sapiens, UniProt Q15858); assay: Inhibition of human Nav1.7 expressed in Xenopus laevis oocytes at closed state at 1 uM by two electrode voltage-clamp assay; format: cell-based; conditions: Oocyte; how it was run: as §1
[7] = molecular target: Sodium channel protein type 4 subunit alpha (Rattus norvegicus) (UniProt P15390); assay: Inhibition of rat Nav1.4 expressed in Xenopus laevis oocytes at closed state at 1 uM by two electrode voltage-clamp assay; format: cell-based; conditions: Oocyte; how it was run: as §1
[8] = molecular target: Sodium channel protein type 3 subunit alpha (Rattus norvegicus) (UniProt P08104); assay: Inhibition of rat Nav1.3 expressed in Xenopus laevis oocytes at 1 uM under inactivated state by two electrode voltage-clamp assay relative to control; format: cell-based; conditions: Oocyte; how it was run: as §1
[9] = molecular target: T2, Sodium channel protein type 5 subunit alpha; assay: Inhibition of human Nav1.5 expressed in CHO cells under tonic pulse 1 by automated patch clamp electrophysiology analysis; format: cell-based
[10] = molecular target: T2, Sodium channel protein type 5 subunit alpha; assay: Inhibition of human Nav1.5 expressed in Xenopus laevis oocytes at closed state at 1 uM by two electrode voltage-clamp assay; format: cell-based; conditions: oocyte; how it was run: as §1
[11] = molecular target: Sodium channel protein type 1 subunit alpha (Homo sapiens) (UniProt P35498); assay: Inhibition of human Nav1.1 expressed in Xenopus laevis oocytes at closed state at 1 uM by two electrode voltage-clamp assay; format: cell-based; conditions: Oocyte; how it was run: as §1
[12] = molecular target: Sodium channel protein type 10 subunit alpha (Homo sapiens) (UniProt Q9Y5Y9); assay: Inhibition of human Nav1.8 expressed in Xenopus laevis oocytes at closed state at 1 uM by two electrode voltage-clamp assay; format: cell-based; conditions: Oocyte; how it was run: as §1
[13] = molecular target: T3, Sodium channel protein type 9 subunit alpha; assay: Inhibition of human Nav1.7 expressed in CHO cells under resting state by automated patch clamp electrophysiology analysis; format: cell-based
[14] = molecular target: T3, Sodium channel protein type 9 subunit alpha; assay: Inhibition of human Nav1.7 expressed in CHO cells under inactivated state by automated patch clamp electrophysiology analysis; format: cell-based
[15] = molecular target: Sodium channel protein type 3 subunit alpha (Rattus norvegicus) (UniProt P08104); assay: Inhibition of rat Nav1.3 expressed in Xenopus laevis oocytes at 1 uM under resting state by two electrode voltage-clamp assay relative to control; format: cell-based; conditions: Oocyte; how it was run: as §1
[16] = molecular target: T2, Sodium channel protein type 5 subunit alpha; assay: Inhibition of human Nav1.5 expressed in CHO cells under inactivated state by automated patch clamp electrophysiology analysis; format: cell-based
[17] = molecular target: T2, Sodium channel protein type 5 subunit alpha; assay: Inhibition of human Nav1.5 expressed in CHO cells under resting state by automated patch clamp electrophysiology analysis; format: cell-based
[18] = test system: HepG2; assay: Cytotoxicity against human HepG2 cells

Sodium channel protein type 10 subunit alpha (Homo sapiens), sequence (Q9Y5Y9 whole entry, looked up): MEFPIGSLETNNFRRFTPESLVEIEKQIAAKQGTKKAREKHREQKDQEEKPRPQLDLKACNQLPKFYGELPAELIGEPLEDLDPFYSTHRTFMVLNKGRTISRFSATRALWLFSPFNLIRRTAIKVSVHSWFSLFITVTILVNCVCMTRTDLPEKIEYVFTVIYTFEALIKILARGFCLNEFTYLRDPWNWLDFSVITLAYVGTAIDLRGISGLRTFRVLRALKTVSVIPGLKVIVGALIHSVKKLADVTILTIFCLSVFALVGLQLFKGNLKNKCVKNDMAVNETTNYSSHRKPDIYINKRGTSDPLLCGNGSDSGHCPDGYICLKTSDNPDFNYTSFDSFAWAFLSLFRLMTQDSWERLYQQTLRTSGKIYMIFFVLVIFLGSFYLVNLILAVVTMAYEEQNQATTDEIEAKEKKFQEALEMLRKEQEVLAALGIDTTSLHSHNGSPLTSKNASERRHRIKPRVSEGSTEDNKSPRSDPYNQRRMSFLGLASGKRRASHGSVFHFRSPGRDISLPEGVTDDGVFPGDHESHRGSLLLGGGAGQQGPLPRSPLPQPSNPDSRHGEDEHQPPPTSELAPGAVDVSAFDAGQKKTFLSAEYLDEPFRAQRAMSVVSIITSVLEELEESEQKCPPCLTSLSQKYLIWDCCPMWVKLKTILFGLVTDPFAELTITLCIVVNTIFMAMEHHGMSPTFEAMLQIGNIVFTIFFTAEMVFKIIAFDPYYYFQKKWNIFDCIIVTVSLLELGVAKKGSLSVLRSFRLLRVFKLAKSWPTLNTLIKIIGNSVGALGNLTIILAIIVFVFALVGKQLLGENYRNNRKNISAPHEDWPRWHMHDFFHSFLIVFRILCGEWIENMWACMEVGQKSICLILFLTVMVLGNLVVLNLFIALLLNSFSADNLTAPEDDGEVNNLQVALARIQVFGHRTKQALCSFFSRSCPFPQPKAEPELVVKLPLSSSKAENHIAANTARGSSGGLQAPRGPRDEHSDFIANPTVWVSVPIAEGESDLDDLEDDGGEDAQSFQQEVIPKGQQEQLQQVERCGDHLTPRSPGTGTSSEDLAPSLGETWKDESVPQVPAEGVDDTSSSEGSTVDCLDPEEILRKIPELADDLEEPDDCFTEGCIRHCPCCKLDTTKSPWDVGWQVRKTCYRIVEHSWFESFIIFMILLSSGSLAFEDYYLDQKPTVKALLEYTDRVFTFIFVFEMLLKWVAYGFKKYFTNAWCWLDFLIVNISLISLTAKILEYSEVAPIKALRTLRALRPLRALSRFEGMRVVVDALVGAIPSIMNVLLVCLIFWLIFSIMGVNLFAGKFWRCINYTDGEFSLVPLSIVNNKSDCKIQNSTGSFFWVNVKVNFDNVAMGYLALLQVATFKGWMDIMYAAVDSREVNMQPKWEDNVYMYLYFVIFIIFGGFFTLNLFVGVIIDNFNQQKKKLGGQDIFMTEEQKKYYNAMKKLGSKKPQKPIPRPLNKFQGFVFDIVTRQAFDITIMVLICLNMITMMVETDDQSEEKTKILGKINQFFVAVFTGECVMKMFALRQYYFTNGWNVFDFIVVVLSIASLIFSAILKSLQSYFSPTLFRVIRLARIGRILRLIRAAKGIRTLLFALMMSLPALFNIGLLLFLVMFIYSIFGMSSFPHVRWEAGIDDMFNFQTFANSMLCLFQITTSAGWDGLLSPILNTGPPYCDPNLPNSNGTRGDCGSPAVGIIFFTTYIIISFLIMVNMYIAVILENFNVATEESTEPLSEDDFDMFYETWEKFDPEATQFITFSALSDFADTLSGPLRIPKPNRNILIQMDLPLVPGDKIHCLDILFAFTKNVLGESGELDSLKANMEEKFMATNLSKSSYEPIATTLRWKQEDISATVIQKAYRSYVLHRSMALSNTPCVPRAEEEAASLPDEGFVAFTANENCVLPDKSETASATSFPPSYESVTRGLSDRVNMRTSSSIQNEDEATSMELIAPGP
Sodium channel protein type 2 subunit alpha (Rattus norvegicus), sequence (P04775 whole entry, looked up): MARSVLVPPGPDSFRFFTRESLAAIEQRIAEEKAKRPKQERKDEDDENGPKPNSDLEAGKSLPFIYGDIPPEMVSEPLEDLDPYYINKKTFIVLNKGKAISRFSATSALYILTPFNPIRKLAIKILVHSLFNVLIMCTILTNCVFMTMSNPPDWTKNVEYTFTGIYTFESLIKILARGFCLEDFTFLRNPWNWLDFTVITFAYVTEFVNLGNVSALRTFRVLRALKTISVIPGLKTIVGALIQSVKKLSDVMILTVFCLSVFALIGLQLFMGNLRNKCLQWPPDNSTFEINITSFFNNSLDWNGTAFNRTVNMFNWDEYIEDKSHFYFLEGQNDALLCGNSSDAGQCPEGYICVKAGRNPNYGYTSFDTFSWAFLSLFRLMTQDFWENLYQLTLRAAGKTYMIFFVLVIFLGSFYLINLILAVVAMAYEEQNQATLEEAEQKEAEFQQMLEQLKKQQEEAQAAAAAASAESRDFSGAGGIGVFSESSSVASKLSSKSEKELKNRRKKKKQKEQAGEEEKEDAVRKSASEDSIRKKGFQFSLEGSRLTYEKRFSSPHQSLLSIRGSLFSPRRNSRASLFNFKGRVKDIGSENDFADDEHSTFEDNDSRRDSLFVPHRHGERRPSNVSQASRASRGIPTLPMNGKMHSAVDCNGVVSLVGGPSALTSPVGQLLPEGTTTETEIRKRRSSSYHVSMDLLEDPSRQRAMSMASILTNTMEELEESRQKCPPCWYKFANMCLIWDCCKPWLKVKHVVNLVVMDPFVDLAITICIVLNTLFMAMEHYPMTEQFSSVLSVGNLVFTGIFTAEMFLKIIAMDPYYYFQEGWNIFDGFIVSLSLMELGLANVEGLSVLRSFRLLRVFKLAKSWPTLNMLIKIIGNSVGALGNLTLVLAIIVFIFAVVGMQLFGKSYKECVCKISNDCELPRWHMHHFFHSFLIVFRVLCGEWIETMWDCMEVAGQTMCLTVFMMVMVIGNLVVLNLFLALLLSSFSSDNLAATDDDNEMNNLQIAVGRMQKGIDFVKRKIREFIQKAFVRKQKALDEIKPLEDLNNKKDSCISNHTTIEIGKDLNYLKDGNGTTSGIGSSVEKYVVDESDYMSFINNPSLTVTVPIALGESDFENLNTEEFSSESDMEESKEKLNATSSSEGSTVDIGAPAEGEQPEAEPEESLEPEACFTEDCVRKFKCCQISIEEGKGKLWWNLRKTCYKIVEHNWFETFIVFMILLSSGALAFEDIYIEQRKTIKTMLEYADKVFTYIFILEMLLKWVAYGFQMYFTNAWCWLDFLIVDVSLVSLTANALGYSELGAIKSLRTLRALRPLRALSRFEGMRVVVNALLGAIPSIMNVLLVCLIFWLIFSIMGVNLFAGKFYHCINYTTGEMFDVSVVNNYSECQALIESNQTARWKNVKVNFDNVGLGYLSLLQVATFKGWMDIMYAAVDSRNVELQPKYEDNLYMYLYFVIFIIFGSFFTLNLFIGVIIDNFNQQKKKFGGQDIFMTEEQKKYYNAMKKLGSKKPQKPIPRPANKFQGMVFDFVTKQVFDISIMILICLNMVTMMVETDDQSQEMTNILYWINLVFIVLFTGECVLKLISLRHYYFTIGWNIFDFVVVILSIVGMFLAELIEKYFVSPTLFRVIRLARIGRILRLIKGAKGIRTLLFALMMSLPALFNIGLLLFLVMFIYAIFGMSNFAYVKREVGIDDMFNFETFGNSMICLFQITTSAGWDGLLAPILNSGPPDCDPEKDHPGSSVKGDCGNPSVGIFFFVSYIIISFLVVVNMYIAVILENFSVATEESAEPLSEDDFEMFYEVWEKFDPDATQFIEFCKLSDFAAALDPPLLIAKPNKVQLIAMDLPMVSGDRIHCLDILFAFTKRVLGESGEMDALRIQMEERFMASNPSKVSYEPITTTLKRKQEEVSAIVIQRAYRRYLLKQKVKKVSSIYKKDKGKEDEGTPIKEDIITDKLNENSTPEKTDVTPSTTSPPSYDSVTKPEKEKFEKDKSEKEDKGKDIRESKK

| SMILES | IC50 [1] [µM] | IC50 [2] [µM] | inhibition [3] | IC50 [4] [µM] | inhibition [5] | inhibition [6] | inhibition [7] | inhibition [8] [%] | IC50 [9] [µM] | inhibition (INH) [10] | inhibition [11] | inhibition [12] | IC50 [13] [µM] | IC50 [14] [µM] | inhibition [15] [%] | IC50 [16] [µM] | IC50 [17] [µM] | IC50 [18] [µM] |
| --- | --- | --- | --- | --- | --- | --- | --- | --- | --- | --- | --- | --- | --- | --- | --- | --- | --- | --- |
| CC(Oc1ccc(Cl)cc1)C(=O)Nc1ccc(S(=O)(=O)Nc2nccs2)cc1 (configuration not stated) | 0.32 | > 30 | inactive | > 30 | inactive | inactive | inactive | 21 | > 30 | Not Active | inactive | inactive | – | – | – | – | – | – |
| O=C(Nc1ccc(S(=O)(=O)Nc2nccs2)cc1)C1Cc2cc(Cl)ccc2O1 (configuration not stated) | 0.24 | > 30 | inactive | > 30 | inactive | inactive | inactive | 21 | > 30 | Not Active | inactive | inactive | – | – | – | – | – | – |
| O=C(Nc1ccc(S(=O)(=O)Nc2nccs2)cc1)C1CC1c1ccc(F)c(F)c1 (racemic) | 0.02 | 6.9 | inactive | > 30 | inactive | inactive | inactive | 63 | > 30 | Not Active | inactive | inactive | > 30 | 7.1 | < 9 | 3 | > 30 | – |
| COc1cc([C@@H]2c3cc4c(cc3[C@@H](O[C@@H]3O[C@@H]5CO[C@@H](C)O[C@H]5[C@H](O)[C@H]3O)[C@H]3COC(=O)[C@H]23)OCO4)cc(OC)c1O [ETOPOSIDE] | – | – | – | – | – | – | – | – | – | – | – | – | – | – | – | – | – | 30.2 |
